Results as given in article PMC10500653 (ACS Omega, 2023).
Where two headings read alike, the source gives them in different places. One block for each compound: values may come before it.

What was measured:
Cytotoxicity assay = format: cell-based; details: human, MRC-5 normal embryonic lung cells
How it was run: (§1)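 Cells were pre-plated in medium, then an equal volume of medium holding serial dilutions of the test compound was added to reach the final concentrations. Controls were DMSO (negative) and etoposide and/or doxorubicin (positive). Plates were incubated a further 48 h and surviving cells were counted by MTT. IC50 is the concentration giving 50% growth inhibition relative to the DMSO control.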

[1] = tested on: A549 lung carcinoma cell line; experiment: Cytotoxicity assay; format: cell-based, human; details: for IC50: Homo sapiens, A549, 48 h
How it was run: as §1

[2] = tested on: MDA-MB-231 hormone-independent breast cancer; experiment: Cytotoxicity assay; format: cell-based; details: Homo sapiens, MDA-MB-231, 48 h, read-out: Cytotoxic activity IC50, MDA-MB-231
How it was run: as §1

[3] = tested on: T47D hormone-dependent breast cancer; experiment: Cytotoxicity assay; format: cell-based; details: Homo sapiens, 48 h, read-out: Cytotoxic activity IC50, T47D
How it was run: as §1

[4] = tested on: MOLT-3 lymphoblastic leukemia cell line; experiment: Cytotoxicity assay; format: cell-based; details: Homo sapiens, MOLT-3, 48 h, read-out: Cytotoxic activity IC50, MOLT-3
How it was run: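 MOLT-3 cells received an equal volume of additional medium with serial dilutions of the test compound to reach the final concentrations. DMSO served as the negative control and etoposide and/or doxorubicin as the positive control. After a further 48 h incubation, surviving cells were counted by XTT. IC50 is the concentration inhibiting growth by 50% versus the DMSO control.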

[5] = tested on: HepG2 hepatocellular carcinoma cell line; experiment: Cytotoxicity assay; format: cell-based, human; details: for IC50: Homo sapiens, HepG2, 48 h; for Cytotoxic activity IC50, HepG2: 48 h, MTT
How it was run: as §1

FGFR1 tyrosine kinase = FGFR1 tyrosine kinase (Homo sapiens, UniProt P11362); experiment: ADP-Glo kinase assay, FGFR1; format: biochemical; details: for inhibition at 1 µM: read-out: % inhibition of FGFR1
Sequence of FGFR1 tyrosine kinase (P11362 22-822): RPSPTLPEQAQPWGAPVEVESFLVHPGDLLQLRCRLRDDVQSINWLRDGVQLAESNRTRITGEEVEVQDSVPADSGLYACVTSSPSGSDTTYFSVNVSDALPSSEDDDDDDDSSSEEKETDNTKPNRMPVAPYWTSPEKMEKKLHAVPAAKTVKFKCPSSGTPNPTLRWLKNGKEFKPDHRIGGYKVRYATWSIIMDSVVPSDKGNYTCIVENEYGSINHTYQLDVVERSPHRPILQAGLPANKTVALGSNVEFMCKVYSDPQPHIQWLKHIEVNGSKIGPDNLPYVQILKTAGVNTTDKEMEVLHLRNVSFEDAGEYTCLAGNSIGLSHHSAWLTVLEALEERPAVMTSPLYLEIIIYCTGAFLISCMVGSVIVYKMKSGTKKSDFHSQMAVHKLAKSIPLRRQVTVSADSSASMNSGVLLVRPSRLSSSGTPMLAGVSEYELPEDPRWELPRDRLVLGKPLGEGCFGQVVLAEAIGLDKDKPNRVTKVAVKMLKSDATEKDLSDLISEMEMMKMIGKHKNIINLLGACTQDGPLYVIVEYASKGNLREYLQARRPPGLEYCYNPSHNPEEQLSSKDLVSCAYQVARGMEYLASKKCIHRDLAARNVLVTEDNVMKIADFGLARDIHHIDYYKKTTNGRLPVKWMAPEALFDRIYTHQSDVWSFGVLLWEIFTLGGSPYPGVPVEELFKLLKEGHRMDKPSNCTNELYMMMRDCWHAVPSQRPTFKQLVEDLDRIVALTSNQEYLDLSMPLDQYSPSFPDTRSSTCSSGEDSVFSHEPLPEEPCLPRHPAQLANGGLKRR

[6] = tested on: HuCCA-1 cholangiocarcinoma cell line; experiment: Cytotoxicity assay; format: cell-based; details: Homo sapiens, HuCC-A1, 48 h, read-out: Cytotoxic activity IC50, HuCCA-1
How it was run: as §1

[7] = read-out: Cytotoxic activity IC50, A549
[8] = read-out: Cytotoxic activity IC50, HepG2
[9] = read-out: Cytotoxic activity, HepG2 (class NC)

SMILES: COc1cc(/C=C/C(=O)c2cccc(NC3=C(Cl)C(=O)c4ccccc4C3=O)c2)cc(OC)c1OC [Compound 3, (E)-2-Chloro-3-((3-(3-(3,4,5-trimethoxyphenyl)acryloyl)phenyl)amino)naphthalene-1,4-dione]
- IC50 at 48 h (Cytotoxicity assay): 2520 ± 260 nM
- IC50 [1, 7]: 51600 ± 10300 nM
- IC50 [2]: 1050 ± 40 nM
- IC50 [3]: 1150 ± 80 nM
- IC50 [4]: 990 ± 120 nM
- IC50 [5, 8]: 16900 ± 740 nM
- IC50 [6]: 4720 ± 480 nM

SMILES: COc1cccc(/C=C/C(=O)c2ccc(NC3=C(Cl)C(=O)c4ccccc4C3=O)cc2)c1 [Compound 6, (E)-2-Chloro-3-((4-(3-(3-methoxyphenyl)acryloyl)phenyl)amino)naphthalene-1,4-dione]
- IC50 at 48 h (Cytotoxicity assay): 2690 ± 150 nM
- IC50 [1, 7]: 13500 ± 1490 nM
- IC50 [2]: 1310 ± 30 nM
- IC50 [3]: 2100 ± 120 nM
- IC50 [4]: 1780 ± 60 nM
- IC50 [5, 8]: 6880 ± 2720 nM
- IC50 [6]: 11100 ± 370 nM

SMILES: COc1cc(/C=C/C(=O)c2ccc(NC3=C(Cl)C(=O)c4ccccc4C3=O)cc2)cc(OC)c1OC [Compound 8, (E)-2-Chloro-3-((4-(3-(3,4,5-trimethoxyphenyl)acryloyl)phenyl)amino)naphthalene-1,4-dione]
- IC50 at 48 h (Cytotoxicity assay): 2920 ± 360 nM
- IC50 [1, 7]: 25800 ± 3550 nM
- IC50 [2]: 1090 ± 20 nM
- IC50 [3]: 1610 ± 70 nM
- IC50 [4]: 810 ± 20 nM
- IC50 [5, 8]: 10870 ± 10 nM
- IC50 (FGFR1 tyrosine kinase): 1.69 ± 0.71 nM
- IC50 [6]: 4720 ± 330 nM

SMILES: COc1ccc(/C=C/C(=O)c2ccc(NC3=C(Cl)C(=O)c4ccccc4C3=O)cc2)cc1O [Compound 9, (E)-2-Chloro-3-((4-(3-(3-hydroxy-4-methoxyphenyl)acryloyl)phenyl)amino)naphthalene-1,4-dione]
- IC50 at 48 h (Cytotoxicity assay): 14940 ± 90 nM
- Cytotoxic activity IC50, A549 ([1]; A549, 48 h, MTT): inactive
- IC50 ([1]; read-out: Cytotoxic activity, A549 (class NC)): > 50 µg/mL
- IC50 [2]: 6810 ± 520 nM
- IC50 [3]: 24000 ± 1610 nM
- IC50 [4]: 830 ± 10 nM
- Cytotoxic activity IC50, HepG2 [5]: inactive
- IC50 [5, 9]: > 50 µg/mL
- IC50 (FGFR1 tyrosine kinase): 0.5 ± 0.04 nM
- IC50 [6]: 6850 ± 1200 nM

SMILES: O=C(/C=C/c1ccc(O)cc1)c1ccc(NC2=C(Cl)C(=O)c3ccccc3C2=O)cc1 [Compound 10, (E)-2-Chloro-3-((4-(3-(4-hydroxyphenyl)acryloyl)phenyl)amino)naphthalene-1,4-dione]
- IC50 at 48 h (Cytotoxicity assay): 8310 ± 3300 nM
- IC50 [1, 7]: 44200 ± 4060 nM
- IC50 [2]: 1370 ± 70 nM
- IC50 [3]: 3210 ± 60 nM
- IC50 [4]: 2350 ± 390 nM
- IC50 [5, 8]: 57500 ± 1280 nM
- IC50 (FGFR1 tyrosine kinase): 3.13 ± 0.67 nM
- inhibition at 1 µM (FGFR1 tyrosine kinase): > 70%
- IC50 [6]: 7700 ± 2850 nM

SMILES: COc1cccc2c1C(=O)c1c(O)c3c(c(O)c1C2=O)C[C@@](O)(C(=O)CO)C[C@@H]3O[C@H]1C[C@H](N)[C@H](O)[C@H](C)O1 [doxorubicin, reference compound]
- IC50 at 48 h (Cytotoxicity assay): 2790 ± 110 nM
- IC50 [1, 7]: 370 ± 20 nM
- IC50 [2]: 1840 ± 130 nM
- IC50 [3]: 840 ± 10 nM
- IC50 [5, 8]: 570 ± 50 nM
- IC50 [6]: 420 ± 20 nM

SMILES: COc1cc([C@@H]2c3cc4c(cc3[C@@H](O[C@@H]3O[C@@H]5CO[C@@H](C)O[C@H]5[C@H](O)[C@H]3O)[C@H]3COC(=O)[C@H]23)OCO4)cc(OC)c1O [etoposide, reference compound]
- IC50 [4]: 41 ± 3 nM
- IC50 [5, 8]: 33980 ± 10 nM

The next lines start with results.

- IC50 (FGFR1 tyrosine kinase): 0.91 ± 0.08 nM
- inhibition at 1 µM (FGFR1 tyrosine kinase): > 70%
SMILES: COc1cccc(/C=C/C(=O)c2cccc(NC3=C(Cl)C(=O)c4ccccc4C3=O)c2)c1OC [Compound 1, (E)-2-Chloro-3-((3-(3-(2,3-dimethoxyphenyl)acryloyl)phenyl)amino)naphthalene-1,4-dione]
- IC50 at 48 h (Cytotoxicity assay): 4960 ± 140 nM
- IC50 [1, 7]: 6120 ± 1560 nM
- IC50 [2]: 1080 ± 120 nM
- IC50 [3]: 1810 ± 40 nM
- IC50 [4]: 1240 ± 30 nM
- IC50 [5, 8]: 5130 ± 150 nM
- IC50 [6]: 1160 ± 400 nM

- IC50 (FGFR1 tyrosine kinase): 1.5 ± 0.28 nM
- inhibition at 1 µM (FGFR1 tyrosine kinase): > 70%
SMILES: COc1ccc(/C=C/C(=O)c2cccc(NC3=C(Cl)C(=O)c4ccccc4C3=O)c2)c(OC)c1OC [Compound 2, (E)-2-Chloro-3-((3-(3-(2,3,4-trimethoxyphenyl)acryloyl)phenyl)amino)naphthalene-1,4-dione]
- IC50 at 48 h (Cytotoxicity assay): 2600 ± 40 nM
- IC50 [1, 7]: 33500 ± 170 nM
- IC50 [2]: 1790 ± 120 nM
- IC50 [3]: 2320 ± 80 nM
- IC50 [4]: 1810 ± 50 nM
- IC50 [5, 8]: 16300 ± 440 nM
- IC50 [6]: 8870 ± 1030 nM

- IC50 (FGFR1 tyrosine kinase): 0.96 ± 0.05 nM
- inhibition at 1 µM (FGFR1 tyrosine kinase): > 70%
SMILES: COc1cc(/C=C/C(=O)c2cccc(NC3=C(Cl)C(=O)c4ccccc4C3=O)c2)cc(OC)c1O [Compound 4, (E)-2-Chloro-3-((3-(3-(4-hydroxy-3,5-dimethoxyphenyl)acryloyl)phenyl)amino)naphthalene-1,4-dione]
- IC50 at 48 h (Cytotoxicity assay): 2900 ± 480 nM
- IC50 [1, 7]: 25000 ± 4220 nM
- IC50 [2]: 1430 ± 110 nM
- IC50 [3]: 2120 ± 110 nM
- IC50 [4]: 1100 ± 140 nM
- IC50 [5, 8]: 12800 ± 420 nM
- IC50 [6]: 7060 ± 1360 nM

- IC50 (FGFR1 tyrosine kinase): 0.33 ± 0.01 nM
- inhibition at 1 µM (FGFR1 tyrosine kinase): > 70%
SMILES: O=C(/C=C/c1ccc(O)cc1)c1cccc(NC2=C(Cl)C(=O)c3ccccc3C2=O)c1 [Compound 5, (E)-2-Chloro-3-((3-(3-(4-hydroxyphenyl)acryloyl)phenyl)amino)naphthalene-1,4-dione]
- IC50 at 48 h (Cytotoxicity assay): 11000 ± 990 nM
- IC50 [1, 7]: 31900 ± 3710 nM
- IC50 [2]: 3330 ± 80 nM
- IC50 [3]: 5750 nM
- IC50 [4]: 2190 ± 260 nM
- IC50 [5, 8]: 13070 ± 120 nM
- IC50 [6]: 5650 ± 80 nM

- IC50 (FGFR1 tyrosine kinase): 0.85 ± 0.08 nM
- inhibition at 1 µM (FGFR1 tyrosine kinase): > 70%
SMILES: COc1ccc(/C=C/C(=O)c2ccc(NC3=C(Cl)C(=O)c4ccccc4C3=O)cc2)cc1OC [Compound 7, (E)-2-Chloro-3-((4-(3-(3,4-dimethoxyphenyl)acryloyl)phenyl)amino)naphthalene-1,4-dione]
- IC50 at 48 h (Cytotoxicity assay): 2930 ± 160 nM
- IC50 [1, 7]: 62060 ± 140 nM
- IC50 [2]: 1160 ± 30 nM
- IC50 [3]: 1860 ± 60 nM
- IC50 [4]: 1270 ± 120 nM
- Cytotoxic activity IC50, HepG2 [5]: inactive
- IC50 [5, 9]: > 50 µg/mL
- IC50 [6]: 7320 ± 370 nM
